Assay results: ChEMBL document CHEMBL3784974, “Design and Structural Characterization of Potent and Selective Inhibitors of Phosphatidylinositol 4 Kinase IIIβ” (J Med Chem, 2016)

Legend:
[1] = biological target: T1, Phosphatidylinositol 4,5-bisphosphate 3-kinase catalytic subunit delta isoform (Homo sapiens, UniProt O00329); experiment: Inhibition of histidine-tagged recombinant human full length PI3Kdelta expressed in baculovirus preincubated for 15 mins followed by addition of cold ATP/gamma32P-ATP measured after 20 mins in presence of MgCl2
T1 sequence (O00329 whole entry): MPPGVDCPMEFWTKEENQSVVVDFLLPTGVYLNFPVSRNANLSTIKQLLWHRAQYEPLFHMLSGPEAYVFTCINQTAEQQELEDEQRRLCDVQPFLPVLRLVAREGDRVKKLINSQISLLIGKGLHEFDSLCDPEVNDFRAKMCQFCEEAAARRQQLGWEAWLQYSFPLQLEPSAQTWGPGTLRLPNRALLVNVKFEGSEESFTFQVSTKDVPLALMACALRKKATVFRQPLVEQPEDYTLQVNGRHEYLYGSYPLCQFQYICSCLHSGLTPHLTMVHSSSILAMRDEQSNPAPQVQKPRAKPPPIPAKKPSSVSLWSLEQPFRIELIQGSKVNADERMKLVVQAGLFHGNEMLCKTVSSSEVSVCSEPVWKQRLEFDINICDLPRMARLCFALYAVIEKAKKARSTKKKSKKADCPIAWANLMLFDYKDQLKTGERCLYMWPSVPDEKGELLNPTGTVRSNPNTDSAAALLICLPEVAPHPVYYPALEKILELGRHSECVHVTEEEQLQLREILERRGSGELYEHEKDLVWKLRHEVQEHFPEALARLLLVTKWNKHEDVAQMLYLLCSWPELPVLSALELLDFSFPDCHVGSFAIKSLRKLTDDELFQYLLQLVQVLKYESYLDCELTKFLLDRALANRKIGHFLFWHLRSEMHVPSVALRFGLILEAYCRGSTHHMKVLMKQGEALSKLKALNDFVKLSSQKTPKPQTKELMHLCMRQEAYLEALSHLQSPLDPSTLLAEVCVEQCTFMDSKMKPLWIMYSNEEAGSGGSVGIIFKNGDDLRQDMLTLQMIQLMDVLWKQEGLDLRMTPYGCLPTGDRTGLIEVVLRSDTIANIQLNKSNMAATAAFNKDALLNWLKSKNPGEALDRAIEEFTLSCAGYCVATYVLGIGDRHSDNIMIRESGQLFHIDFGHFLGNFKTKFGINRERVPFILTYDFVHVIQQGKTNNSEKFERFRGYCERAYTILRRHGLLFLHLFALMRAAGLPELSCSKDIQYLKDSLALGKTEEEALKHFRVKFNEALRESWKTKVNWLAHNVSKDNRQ
Outline: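 Final: 50 mM HEPES pH 7.5, 100 mM NaCl, 0.03% CHAPS, 10 mM MgCl2, 1 mM EGTA, 2 mM DTT, 80 µM PIP2 (PIP2:DOPS:DOPC), 500 ng/µL BSA, 2% DMSO, 10 µM ATP, 2.5 uCi γ32P-ATP. Nitrocellulose capture, phosphorimaging.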

[2] = Inhibition of GST-tagged recombinant human full length PI4K3beta expressed in insect cells preincubated for 15 mins followed by addition of cold ATP/gamma32P-ATP measured after 30 mins in presence of MgCl2
Outline: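 Membrane-capture radiometric assay. Purchased enzyme, final 2.5 nM. Enzyme preincubated 15 min with inhibitor (diluted in 10% DMSO), then 30 min reaction. Final: 20 mM Bis-Tris propane pH 7.5, 10 mM MgCl2, 0.075 mM Triton X-100, 0.5 mM EGTA, 1 mM DTT, 100 µM PI in PI:DOPS:DOPC, 500 ng/µL BSA, 2% DMSO, 10 µM ATP, 1 uCi γ32P-ATP. Product spotted on nitrocellulose, washed in 1M NaCl/1% phosphoric acid, phosphorimaged.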

[3] = biological target: T2, Phosphatidylinositol 3-kinase catalytic subunit type 3 (Homo sapiens, UniProt Q8NEB9); experiment: Inhibition of GST-tagged recombinant human full length VPS34 expressed in baculovirus preincubated for 15 mins followed by addition of cold ATP/gamma32P-ATP measured after 1 hr in presence of MnCl2
T2 sequence (Q8NEB9 whole entry): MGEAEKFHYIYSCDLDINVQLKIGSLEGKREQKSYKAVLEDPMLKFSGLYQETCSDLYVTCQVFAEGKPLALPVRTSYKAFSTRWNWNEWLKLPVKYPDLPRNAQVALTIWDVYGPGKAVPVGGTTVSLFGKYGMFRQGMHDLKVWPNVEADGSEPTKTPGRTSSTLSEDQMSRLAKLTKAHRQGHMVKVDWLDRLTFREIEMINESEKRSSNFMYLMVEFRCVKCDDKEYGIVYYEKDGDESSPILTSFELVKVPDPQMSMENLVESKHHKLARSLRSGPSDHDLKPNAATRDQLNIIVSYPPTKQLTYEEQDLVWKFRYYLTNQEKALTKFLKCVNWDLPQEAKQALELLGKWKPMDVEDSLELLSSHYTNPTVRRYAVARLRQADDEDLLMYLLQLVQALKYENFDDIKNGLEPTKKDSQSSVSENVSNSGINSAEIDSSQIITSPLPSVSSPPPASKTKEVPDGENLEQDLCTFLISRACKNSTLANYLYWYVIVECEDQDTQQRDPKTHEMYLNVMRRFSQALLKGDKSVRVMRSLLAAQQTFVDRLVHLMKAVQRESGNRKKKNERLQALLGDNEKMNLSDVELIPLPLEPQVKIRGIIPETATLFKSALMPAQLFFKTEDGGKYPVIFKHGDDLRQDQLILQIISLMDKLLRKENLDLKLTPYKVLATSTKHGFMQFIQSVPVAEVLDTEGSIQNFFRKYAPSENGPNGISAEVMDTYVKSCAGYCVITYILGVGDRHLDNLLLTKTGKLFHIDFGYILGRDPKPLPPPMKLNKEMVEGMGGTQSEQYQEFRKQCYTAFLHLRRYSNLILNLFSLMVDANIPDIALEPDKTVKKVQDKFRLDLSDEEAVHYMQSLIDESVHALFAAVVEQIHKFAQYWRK
Outline: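 Radiometric membrane-capture assay, 10 nM purchased vps34, 15 min preincubation with inhibitor, then 1 h reaction. Final: 50 mM HEPES pH 7.5, 0.1% CHAPS, 2mM MnCl2, 1 mM EGTA, 2 mM DTT, 100 µM PI in PI:DOPS:DOPC, 500 ng/µL BSA, 2% DMSO, 10 µM ATP, 2.5 uCi γ32P-ATP; spots washed, phosphorimaged.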

[4] = Cytotoxicity against human Huh7.5 cells after 3 days by presto blue assay; format: cell-based, Huh-7
Outline: (§1)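 Huh7.5 cells stably infected with J6/JFH1-GLuc, kept in DMEM/10% FBS, glutamine, NEAA, pen/strep at 37 °C, 5% CO2. 10,000 cells/well; serially diluted compound added 1 h after plating; 3-day incubation. Replication read as Gaussia luciferase activity in supernatant; viability by Presto Blue.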

[5] = biological target: T3, Phosphatidylinositol 4,5-bisphosphate 3-kinase catalytic subunit gamma isoform (Homo sapiens, UniProt P48736); experiment: Inhibition of histidine-tagged recombinant human full length PI3Kgamma expressed in insect cells preincubated for 15 mins followed by addition of cold ATP/gamma32P-ATP measured after 15 mins in presence of MgCl2
Target sequence in this assay (P48736 whole entry, canonical isoform): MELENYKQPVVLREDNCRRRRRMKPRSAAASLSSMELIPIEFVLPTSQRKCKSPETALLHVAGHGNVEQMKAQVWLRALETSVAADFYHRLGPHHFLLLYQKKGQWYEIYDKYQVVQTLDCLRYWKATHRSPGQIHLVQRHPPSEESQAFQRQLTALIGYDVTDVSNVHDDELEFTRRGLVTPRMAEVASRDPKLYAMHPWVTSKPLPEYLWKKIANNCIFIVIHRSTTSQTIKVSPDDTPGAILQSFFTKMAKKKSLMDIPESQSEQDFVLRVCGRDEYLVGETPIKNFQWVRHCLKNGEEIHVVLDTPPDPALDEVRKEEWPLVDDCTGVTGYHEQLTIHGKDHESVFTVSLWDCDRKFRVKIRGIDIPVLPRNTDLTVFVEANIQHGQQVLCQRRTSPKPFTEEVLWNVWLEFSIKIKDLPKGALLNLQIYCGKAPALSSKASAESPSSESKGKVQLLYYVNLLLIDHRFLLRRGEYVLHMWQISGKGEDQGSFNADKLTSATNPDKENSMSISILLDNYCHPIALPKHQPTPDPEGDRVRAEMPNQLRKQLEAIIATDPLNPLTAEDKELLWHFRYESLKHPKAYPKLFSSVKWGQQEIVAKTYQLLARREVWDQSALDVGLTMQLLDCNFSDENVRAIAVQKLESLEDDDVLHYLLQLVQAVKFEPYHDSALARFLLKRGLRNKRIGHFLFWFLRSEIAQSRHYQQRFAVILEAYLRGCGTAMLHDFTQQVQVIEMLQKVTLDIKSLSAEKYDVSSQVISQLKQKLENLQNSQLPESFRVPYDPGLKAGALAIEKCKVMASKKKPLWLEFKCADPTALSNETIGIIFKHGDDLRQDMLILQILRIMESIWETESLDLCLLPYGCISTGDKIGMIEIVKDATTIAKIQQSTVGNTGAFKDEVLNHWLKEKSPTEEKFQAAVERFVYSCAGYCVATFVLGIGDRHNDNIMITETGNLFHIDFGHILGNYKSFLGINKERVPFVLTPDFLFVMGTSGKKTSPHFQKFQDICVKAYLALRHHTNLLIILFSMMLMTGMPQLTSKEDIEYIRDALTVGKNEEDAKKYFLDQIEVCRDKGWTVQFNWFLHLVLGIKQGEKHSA

Hepatitis C virus = experiment: Antiviral activity against HCV genotype 2a J6/JFH1 infected in human Huh7.5 cells after 3 days by gaussia luciferase assay; format: functional, organism-based, Hepacivirus hominis; details: subtype 2a J6/JFH1, Huh-7, 72 h; outline: as §1
[6] = biological target: T4, Phosphatidylinositol 4,5-bisphosphate 3-kinase catalytic subunit delta isoform (Homo sapiens) (UniProt O00329); experiment: Inhibition of histidine-tagged recombinant human full length PI3Kdelta expressed in baculovirus at 50 uM preincubated for 15 mins followed by addition of cold ATP/gamma32P-ATP measured after 20 mins in presence of MgCl2
T4 sequence (whole entry): T1 sequence (O00329 whole entry)

[7] = biological target: T3, Phosphatidylinositol 4,5-bisphosphate 3-kinase catalytic subunit gamma isoform; experiment: Inhibition of histidine-tagged recombinant human full length PI3Kgamma expressed in insect cells at 50 uM preincubated for 15 mins followed by addition of cold ATP/gamma32P-ATP measured after 15 mins in presence of MgCl2
Target sequence in this assay (P48736 whole entry, looked up, canonical isoform): as the sequence (P48736 whole entry, canonical isoform) above

[8] = biological target: T2, Phosphatidylinositol 3-kinase catalytic subunit type 3; experiment: Inhibition of GST-tagged recombinant human full length VPS34 expressed in baculovirus at 50 uM preincubated for 15 mins followed by addition of cold ATP/gamma32P-ATP measured after 1 hr in presence of MnCl2

IC50 [1] [nM]	IC50 [3] [nM]	IC50 [5] [nM]	IC50 (Hepatitis C virus) [nM]	inhibition [6] [%]	inhibition [7] [%]	inhibition [8] [%]	Compound	IC50 [2] [nM]	CC50 at 72 h [4] [nM]
4.9	32	5	570				CC(=O)Nc1nc(C)c(-c2ccc(Cl)c(S(=O)(=O)Nc3ccc(O)cc3)c2)s1	4.2	7000
340	> 50000	1500	4400				Cc1nc(NC(=O)C2CCCC2)sc1-c1ccc(Cl)c(S(=O)(=O)NCCO)c1	16	20000
223	> 50000	181	29000				COc1ccc(-c2sc(NC(C)=O)nc2C)cc1S(=O)(=O)NCCO	4.4	42000
1570	> 50000	3700	6800				Cc1nc(NC(=O)C(C)(C)C)sc1-c1ccc(Cl)c(S(=O)(=O)NCCO)c1	5.5	33000
29	245	31	5900				CC(=O)Nc1nc(C)c(-c2ccc(Cl)c(S(=O)(=O)Nc3ccc(F)cc3)c2)s1	23	13000
	307		4800				CC(=O)/N=c1/[nH]c(C)c(-c2ccc(Cl)c(S(=O)(=O)NCCO)c2)s1	17	10000
33	146	21	3000				CC(=O)Nc1nc(C)c(-c2ccc(Br)c(S(=O)(=O)NCCO)c2)s1	5.3	5500
	> 50000	> 50000	17000	< 50	< 20	< 20	COc1ccc(-c2sc(NC(=O)C(C)(C)C)nc2C)cc1S(=O)(=O)NCCO	36	> 40000
